One data set deals with Escherichia coli. Nature of the data set: Antimicrobial activity against Escherichia coli D21 after 18 to 20 hrs by micro-broth dilution method. The data set is classed as functional. In a few lines:
(§1)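 Microbroth dilution per NCCLS (2001): midlog-phase bacteria at 2 × 10^6 CFU/mL in Mueller-Hinton medium mixed 1:1 with MH broth containing peptide in serial 2-fold dilutions (20% ethanol), range 0.75-24 µM. Incubated 18–20 h at 37 °C; growth read as absorbance at 600 nm. MIC taken as the lowest peptide concentration giving 100% growth inhibition.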

The next data set has as its system Candida albicans. The data set is described as follows: Antimicrobial activity against Candida albicans ATCC 10231 after 18 to 20 hrs by micro-broth dilution method. The class given is functional. Put shortly:
(§2)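 Yeasts tested by NCCLS (2001) microbroth dilution in Winge medium: cells mixed 1:1 with medium containing peptide in serial 2-fold dilutions (20% ethanol), range 0.75-24 µM. Incubated 18–20 h at 30 °C; absorbance read at 600 nm. MIC defined as the peptide concentration giving 100% growth inhibition.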
A general note: Dilution methods test growth across graded concentrations, often in twofold steps.

Data set [1] can be described thus: Toxicity assessed as hemolytic activity in human erythrocytes at 12 uM after 30 mins. The data set is classed as cell-based, Erythrocyte. The following applies: read-out: Activity. In a few lines:
(§3)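 Human erythrocyte suspension in 0.9% (w/v) NaCl incubated 30 min at 37 °C with gentle mixing alongside serial 2-fold peptide dilutions (peptide dissolved in 20% ethanol). After centrifugation, supernatant absorbance read at 415 nm. Complete lysis reference obtained by suspending erythrocytes in distilled water.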

Data set [2] has as its system Staphylococcus aureus. Nature of the data set: Antimicrobial activity against Staphylococcus aureus ATCC 25923 after 18 to 20 hrs by micro-broth dilution method. The class given is functional. Put shortly: as §1
For a further data set, the system named is Priestia megaterium. Nature of the data set: Antimicrobial activity against Bacillus megaterium Bm11 after 18 to 20 hrs by micro-broth dilution method. The data set is classed as functional. In a few lines: as §1
The test system of a further data set is Pseudomonas syringae. The data set is described as follows: Antimicrobial activity against Pseudomonas syringae pv tabaci after 18 to 20 hrs by micro-broth dilution method. The class given is functional. Put shortly:
as §1

For another data set, the system named is Streptococcus pyogenes. Nature of the data set: Antimicrobial activity against Streptococcus pyrogenes ATCC 21547 after 18 to 20 hrs by micro-broth dilution method. The class given is functional. Put shortly: as §1
The next data set concerns Saccharomyces cerevisiae. Nature of the data set: Antimicrobial activity against Saccharomyces cerevisiae after 18 to 20 hrs by micro-broth dilution method. The class given is functional. In a few lines:
as §2

For a further data set, the system named is Saccharomyces. Nature of the data set: Antimicrobial activity against Saccharomyces pombe after 18 to 20 hrs by micro-broth dilution method. The class given is functional. Put shortly: as §2
The subject of data set [3] is Yersinia pseudotuberculosis. The data set is described as follows: Antimicrobial activity against Yersinia pseudotuberculosis YP3 after 18 to 20 hrs by micro-broth dilution method. The data set is classed as functional. In a few lines:
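Microbroth dilution per NCCLS (2001). Mid-log bacteria at 2 × 10^6 CFU/mL in Mueller-Hinton broth are mixed 1:1 with MH broth holding serial 2-fold peptide dilutions in 20% ethanol, range 0.75-24 µM. Plates are incubated 18–20 h at 37 °C and growth is read as A600. MIC is the lowest concentration giving 100% growth inhibition.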

Data set [4] in a line: Antimicrobial activity against […] faecalis ATCC 29212 after 18 to 20 hrs by microbroth dilution method. The class given is functional. In a few lines: as §1
For data set [5], the system named is Staphylococcus aureus. Nature of the data set: Antimicrobial activity against Staphylococcus aureus Cowan 1 after 18 to 20 hrs by micro-broth dilution method. The class given is functional. Put shortly: as §1
A short description of data set [6]: Toxicity assessed as hemolytic activity in human erythrocytes at 3 uM after 30 mins. The data set is classed as cell-based, Erythrocyte. Particulars: read-out: Activity. Put shortly: as §3
A short description of data set [7]: Toxicity assessed as hemolytic activity in human erythrocytes at 24 uM after 30 mins. The class given is cell-based, Erythrocyte. Particulars: read-out: Activity. Put shortly:
as §3

The test system of the next data set is Pseudomonas aeruginosa. The data set is described as follows: Antimicrobial activity against Pseudomonas aeruginosa ATCC 15692 after 18 to 20 hrs by microbroth dilution method. The class given is functional. Put shortly: as §1
The test system of data set [8] is Staphylococcus epidermidis. The data set is described as follows: Antimicrobial activity against Staphylococcus epidermidis ATCC 12228 after 18 to 20 hrs by micro-broth dilution method. The data set is classed as functional. In a few lines:
as §1

For a further data set, the system named is Staphylococcus capitis. The data set is described as follows: Antimicrobial activity against Staphylococcus capitis after 18 to 20 hrs by micro-broth dilution method. The data set is classed as functional. In a few lines:
as §1

The nature of data set [9]: Toxicity assessed as hemolytic activity in human erythrocytes at 6 uM after 30 mins. The data set is classed as cell-based, Erythrocyte. Particulars: read-out: Activity. In a few lines: as §3

Regarding H-FVPWFSKFLGRIL-NH2, the MIC in the data set with Escherichia coli was 12 µM; with Candida albicans it was 6 µM; in the data set on Staphylococcus aureus [2], 3 µM; in the data set on Priestia megaterium, 1.5 µM; against Pseudomonas syringae it was 6 µM; in the data set with Streptococcus pyogenes it was 6 µM. Moreover, the MIC is 6 µM against Saccharomyces cerevisiae; 3 µM in the data set on Saccharomyces; 3 µM in data set [3]; 6 µM in data set [4]; 1.5 µM in the data set on Staphylococcus aureus [5]; 24 µM against Pseudomonas aeruginosa. Further, the MIC (in [8]; in the data set on Staphylococcus capitis) was 1.5 µM throughout. Moreover, in data set [1], the hemolysis at 0.5 h, 12 µM worked out at 42%. The hemolysis at 0.5 h, 3 µM in [6] worked out at 6%. The hemolysis at 0.5 h, 24 µM in data set [7] came out at 92%. In addition, the hemolysis at 0.5 h, 6 µM in data set [9] amounted to 10%.
Turning to “H-FLQLIGRVLSGIL-NH2 [GLN-TA, TEMPORIN A]”, the MIC in the data set with Escherichia coli was greater than 24 µM; with Candida albicans, 6 µM; against Staphylococcus aureus [2] it was 1.5 µM; against Priestia megaterium, 0.75 µM; in the data set with Pseudomonas syringae, greater than 24 µM; in the data set on Streptococcus pyogenes it was 6 µM. The MIC against Saccharomyces cerevisiae is 6 µM; in the data set with Saccharomyces, 3 µM; in data set [3] it was 6 µM; in data set [4], 6 µM; in the data set on Staphylococcus aureus [5], 1.5 µM; with Pseudomonas aeruginosa, greater than 24 µM. Besides, the MIC (in [8]; with Staphylococcus capitis) was 1.5 µM throughout. In addition, the hemolysis at 0.5 h, 12 µM in [1] came out at 70%. Moreover, the hemolysis at 0.5 h, 3 µM in data set [6] was 9%. For the same substance, the hemolysis at 0.5 h, 24 µM in data set [7] came to 92%. For the same substance, the hemolysis at 0.5 h, 6 µM in data set [9] is 18%.
Take H-FLPLIGRVLSGIL-NH2 [TEMPORIN A]: the MIC is greater than 24 µM against Escherichia coli; 12 µM against Candida albicans; 3 µM in the data set on Staphylococcus aureus [2]; 1.5 µM against Priestia megaterium; greater than 24 µM in the data set on Pseudomonas syringae; 12 µM against Streptococcus pyogenes. Also, the MIC with Saccharomyces cerevisiae is 6 µM; in the data set with Saccharomyces, 3 µM; in [3] it was 12 µM; in [4], 12 µM; against Staphylococcus aureus [5], 1.5 µM; against Pseudomonas aeruginosa, greater than 24 µM. The MIC in [8] came to 3 µM; with Staphylococcus capitis it was 1.5 µM. In addition, the hemolysis at 0.5 h, 12 µM in data set [1] amounted to 6%. Besides, the hemolysis at 0.5 h, 3 µM in data set [6] came out at 3%. In data set [7], the hemolysis at 0.5 h, 24 µM came to 28%. In data set [9], the hemolysis at 0.5 h, 6 µM came out at 4.5%.
As to H-FVQWFSKFLGRIL-NH2 [TEMPORIN L], the MIC came to 12 µM against Escherichia coli; 12 µM with Candida albicans; 3 µM in the data set on Staphylococcus aureus [2]; 1.5 µM in the data set on Priestia megaterium; 6 µM against Pseudomonas syringae; 6 µM with Streptococcus pyogenes. For the same substance, the MIC was 6 µM in the data set with Saccharomyces cerevisiae; 6 µM in the data set on Saccharomyces; 3 µM in data set [3]; 6 µM in data set [4]; 3 µM against Staphylococcus aureus [5]; 24 µM against Pseudomonas aeruginosa. For the same substance, the figures for the minimal inhibitory concentration (MIC) (in [8]; with Staphylococcus capitis) were 3 µM and 1.5 µM, respectively. Besides, in data set [1], the hemolysis at 0.5 h, 12 µM was 92%. Also, the hemolysis at 0.5 h, 3 µM in data set [6] was determined as 13%. In addition, the hemolysis at 0.5 h, 24 µM in data set [7] amounted to 94%. Further, the hemolysis at 0.5 h, 6 µM in [9] turned out to be 48%.

Usually MIC stands for the lowest concentration that inhibits growth of the organism. The low end stands for inhibition by little substance, the high end for a need for much substance.

These data come from ChEMBL document CHEMBL1144825, “A different molecular mechanism underlying antimicrobial and hemolytic actions of temporins A and L” (J Med Chem, 2008).
